From PMC5812400 (ESMO Open, 2018)

Tested on: adult patients with advanced non-haematological malignancies
Test: DLT and MTD/RP2D determination, phase I dose escalation of milled TAK-228
Assay type: in vivo, human
Conditions: for Maximum tolerated dose (MTD) / Recommended phase II dose (RP2D): milled
Outline: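 Open-label dose escalation at four US sites with milled oral capsules, fasted, in 28-day cycles. Arms: QD days 1–28 (start 4 mg); QD days 2–4, 9–11, 16–18, 23–25 (start 6 mg) with IV taxane 80 mg/m2 on days 1, 8 and 15, ~24 h before dosing; QW days 1, 8, 15, 22 (start 20 mg). DLT: drug-related AE preventing further escalation. MTD: dose giving ≤1 DLT in cycle 1. DLT-evaluable: ≥75% of planned cycle 1 doses, or stopped earlier for a drug-related AE.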

CC(C)n1nc(-c2ccc3oc(N)nc3c2)c2c(N)ncnc21 [TAK-228, Sapanisertib]
Patients with DLT (QD 3 mg, 10 patients, grade 3 thrombocytopaenia): one patient experienced a DLT
DLT-evaluable patients with at least one DLT (QD 4 mg): 3/6
Patients with DLT (QW 20 mg): none of the six patients
Patients with DLT (QW 30 mg, cohort expanded to 12 patients, grade 3 adverse drug reaction): 1 patient
Patients with DLT (QW 30 mg, initial six DLT-evaluable patients): none experiencing DLTs
Maximum tolerated dose (MTD) (QD 3 days/week in combination with paclitaxel 80 mg/m^2): 6 mg
Recommended phase II dose (RP2D) (in combination with paclitaxel 80 mg/m^2): 4 mg
Maximum tolerated dose (MTD) (single-agent QD): 3 mg
Recommended phase II dose (RP2D) (single-agent QD): 3 mg
Maximum tolerated dose (MTD) (single-agent QW): 30 mg
Recommended phase II dose (RP2D) (single-agent QW): 30 mg
